According to ChEMBL document CHEMBL4715794, “Design, Synthesis, and Biological Evaluation of Novel Cyclic Adenosine-Inosine Monophosphate (cAIMP) Analogs That Activate Stimulator of Interferon Genes (STING)” (J Med Chem, 2016):
The source made the active and inactive calls. The rule behind the calls is not given here.

How the values were obtained:
RAW [1] = assay: Induction of type I IFN production in mouse RAW-Lucia ISG-KO-STING cells at 0.08 to 60 ug/ml incubated for 48 hrs by luciferase reporter gene assay; type: functional, cell-based; details: dose 0.08-60 µg/ml
[2] = Stability in presence of snake venom phosphodiesterase assessed as parent compound remaining level at 7 ug incubated for 2 hrs by HPLC analysis; type: ADME; details: in vitro, at 7 µg
Procedure, shortened: (§1)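 7 µg of each CDN incubated at 37 °C in a water bath with 21 µL of enzyme solution (160 µg snake venom phosphodiesterase in PBS with 0.6 mM MgCl2), with water as the no-enzyme control. Aliquots were taken at time points from 0 to 2 h, heated at 100 °C for 2 min, frozen, then injected onto a C18 UHPLC column with UV detection to follow the parent compound.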

[3] = Stability in presence of snake venom phosphodiesterase assessed as parent compound remaining level at 7 ug incubated for >2 hrs by HPLC analysis; type: ADME; details: at 7 µg
[4] = target: T1, Stimulator of interferon genes protein (Mus musculus, UniProt Q3TBT3); assay: Activation of STING in mouse RAW-Lucia ISG cells assessed as induction of type I IFNs stimulation by measuring induction of IRF pathway incubated for 48 hrs by luciferase reporter gene assay; type: cell-based
T1 sequence (Q3TBT3 whole entry): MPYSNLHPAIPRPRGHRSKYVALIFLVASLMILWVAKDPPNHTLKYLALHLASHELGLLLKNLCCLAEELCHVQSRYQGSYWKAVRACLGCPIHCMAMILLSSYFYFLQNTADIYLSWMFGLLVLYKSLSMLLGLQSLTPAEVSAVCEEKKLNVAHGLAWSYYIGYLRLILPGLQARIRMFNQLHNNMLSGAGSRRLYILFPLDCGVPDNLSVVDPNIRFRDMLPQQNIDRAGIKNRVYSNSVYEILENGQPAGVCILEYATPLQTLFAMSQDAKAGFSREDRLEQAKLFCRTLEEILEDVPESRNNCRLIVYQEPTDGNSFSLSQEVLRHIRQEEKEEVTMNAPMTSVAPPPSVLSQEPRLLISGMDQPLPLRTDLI
Procedure, shortened: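 Cells (~100,000/well) stimulated 48 h at 37 °C, 5% CO2, with saline vehicle or compound in saline at seven concentrations. Luciferase reporter read with Quanti-Luc. EC50 from log(agonist) dose-response fit; mean ± SD of three independent experiments.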

[5] = target: T2, Stimulator of interferon genes protein (Mus musculus) (UniProt Q3TBT3); assay: Activation of STING in mouse RAW-Lucia ISG cells assessed as induction of type I IFNs stimulation by measuring induction of IRF pathway incubated for 48 hrs by luciferase reporter gene assay relative to 2',3'-cGAMP; type: cell-based; details: filed as activator
T2 sequence (whole entry): T1 sequence (Q3TBT3 whole entry)
Procedure, shortened: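 RAW-Lucia ISG cells (~100,000/well), 48 h at 37 °C, 5% CO2, compound in saline at seven concentrations, Quanti-Luc luciferase read-out. Emax taken as fitted top plateau, normalized to the 2',3'-cGAMP response in each assay; mean percentage ± SD of three independent experiments.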

[6] = target: T3, Stimulator of interferon genes protein (Homo sapiens, UniProt Q86WV6); assay: Activation of STING in human blood assessed as induction of type I IFNs incubated for 18 to 20 hrs by QUANTI-Blue assay; type: tissue-based
T3 sequence (Q86WV6 whole entry): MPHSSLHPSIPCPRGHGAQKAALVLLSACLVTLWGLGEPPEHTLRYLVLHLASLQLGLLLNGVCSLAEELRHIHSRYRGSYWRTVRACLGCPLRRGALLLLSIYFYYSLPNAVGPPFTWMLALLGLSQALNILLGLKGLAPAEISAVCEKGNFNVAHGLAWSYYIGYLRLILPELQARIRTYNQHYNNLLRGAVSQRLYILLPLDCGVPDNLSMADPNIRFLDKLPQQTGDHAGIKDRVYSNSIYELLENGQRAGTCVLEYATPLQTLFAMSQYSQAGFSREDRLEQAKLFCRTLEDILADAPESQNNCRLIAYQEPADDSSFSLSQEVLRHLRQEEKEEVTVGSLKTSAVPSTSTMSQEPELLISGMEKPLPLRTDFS

Nuclease P1 [7] = target: T4, Nuclease P1 (Penicillium citrinum, UniProt P24289); assay: Stability in presence of nuclease P1 assessed as half life at 7 ug incubated for 2 hrs by HPLC analysis; type: ADME; details: nuclease P1 (isolated enzyme), dose 7 µg
T4 sequence (P24289 whole entry): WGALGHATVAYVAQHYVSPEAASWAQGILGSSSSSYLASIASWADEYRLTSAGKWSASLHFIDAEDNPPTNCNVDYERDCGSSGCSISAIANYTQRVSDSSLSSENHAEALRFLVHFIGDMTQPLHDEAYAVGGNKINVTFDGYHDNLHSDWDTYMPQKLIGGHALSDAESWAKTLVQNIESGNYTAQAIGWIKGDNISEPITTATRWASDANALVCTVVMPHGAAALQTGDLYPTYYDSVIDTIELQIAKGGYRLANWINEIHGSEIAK
Procedure, shortened: (§2)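 7 µg CDN incubated at 37 °C with 2.5 mU NP1 in 30 mM acetate buffer, 2 mM ZnCl2, pH 5.3 (water control). Aliquots taken from 0 to 2 h, heated 100 °C for 2 min, frozen, then analysed by reverse-phase UPLC with UV detection.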

[8] = test system: snake venom phosphodiesterase; assay: (§3) Stability in presence of snake venom phosphodiesterase assessed as parent compound degradation at 7 ug incubated for 2 hrs by HPLC analysis; type: ADME; details: snake venom phosphodiesterase, read-out: Drug degradation; procedure, shortened: as §1
[9] = target: T5, ENPP1 (ectonucleotide pyrophosphatase/phosphodiesterase family member 1) (Homo sapiens, UniProt P22413); assay: Stability in presence of ENPP1 ( unknown origin) assessed as half life by HPLC analysis; details: ENPP1 (isolated enzyme, unknown origin)
T5 sequence (P22413 whole entry): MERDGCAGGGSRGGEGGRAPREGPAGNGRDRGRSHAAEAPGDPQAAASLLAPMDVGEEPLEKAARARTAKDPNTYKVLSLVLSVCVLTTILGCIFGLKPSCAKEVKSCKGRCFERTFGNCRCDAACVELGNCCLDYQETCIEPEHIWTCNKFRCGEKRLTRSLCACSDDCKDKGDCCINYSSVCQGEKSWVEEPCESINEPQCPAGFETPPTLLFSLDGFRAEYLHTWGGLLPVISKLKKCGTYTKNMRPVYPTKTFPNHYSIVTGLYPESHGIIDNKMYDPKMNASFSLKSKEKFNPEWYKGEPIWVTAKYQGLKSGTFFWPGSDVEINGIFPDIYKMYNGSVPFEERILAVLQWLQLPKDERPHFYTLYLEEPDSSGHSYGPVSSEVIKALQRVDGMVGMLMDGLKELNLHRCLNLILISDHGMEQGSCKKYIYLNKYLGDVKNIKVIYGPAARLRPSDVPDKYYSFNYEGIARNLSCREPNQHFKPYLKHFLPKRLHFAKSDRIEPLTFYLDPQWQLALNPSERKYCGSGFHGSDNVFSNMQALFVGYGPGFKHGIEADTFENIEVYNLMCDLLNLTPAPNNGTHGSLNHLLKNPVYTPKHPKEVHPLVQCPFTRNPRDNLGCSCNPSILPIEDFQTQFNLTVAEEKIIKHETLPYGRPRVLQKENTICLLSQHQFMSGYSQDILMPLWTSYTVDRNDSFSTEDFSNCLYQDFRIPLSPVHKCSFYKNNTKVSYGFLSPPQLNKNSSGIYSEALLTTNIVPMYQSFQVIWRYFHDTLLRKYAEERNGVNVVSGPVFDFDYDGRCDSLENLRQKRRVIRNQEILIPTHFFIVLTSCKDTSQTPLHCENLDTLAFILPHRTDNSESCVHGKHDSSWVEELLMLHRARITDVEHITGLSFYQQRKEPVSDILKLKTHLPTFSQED

Nuclease P1 [10] = target: T4, Nuclease P1; assay: Stability in presence of nuclease P1 assessed as parent compound remaining level at 7 ug incubated for 2 hrs by HPLC analysis; type: ADME; details: at 7 µg; for Stabilty: in vitro, 2 h; procedure, shortened: as §2
[11] = target: T3, Stimulator of interferon genes protein; assay: Activation of STING in human blood assessed as increase in IL-1 production at 10 ug/ml incubated for 18 to 20 hrs by QUANTI-Blue assay; type: tissue-based; details: filed as activator, time 18-20 hrs
Procedure, shortened: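 Whole blood from healthy donors, diluted 1:2 in RPMI with sodium pyruvate, incubated 18–20 h at 37 °C with CDN in saline. Supernatants assayed on HEK-Blue IL-1R reporter cells (~50,000/well, ~20 h, 37 °C), SEAP read with QUANTI-Blue. Fold induction over unstimulated; mean of fifteen donors over three experiments.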

[12] = as §3; type: ADME; details: in vivo, 2 h; procedure, shortened: as §1
RAW [13] = assay: Induction of type I IFN production in mouse RAW-Lucia ISG-KO-STING cells at 0.08 to 100 ug/ml incubated for 48 hrs by luciferase reporter gene assay; type: functional, cell-based; details: dose 0.08-100 µg/ml

Row | Structure (SMILES) | Activity (RAW [1]) | Stabilty [2] | EC50 [4] | Emax [5] | EC50 [6] | also measured
1 | Nc1ncnc2c1ncn2[C@H]1C[C@@H]2OP(=O)(S)OC[C@H]3O[C@@H](n4cnc5c(O)ncnc54)[C@H](F)[C@@H]3OP(=O)(S)OC[C@H]2O1 (stereo partly specified) | inactive | Stable | 2.2 µM | 83% | 4.7 µM | Stabilty [3]: Stable
2 | Nc1ncnc2c1ncn2[C@@H]1O[C@@H]2COP(=O)(O)O[C@H]3[C@@H](O)[C@H](n4cnc5c(O)ncnc54)O[C@@H]3COP(=O)(O)O[C@@H]1[C@@H]2O | inactive |  |  | 85% |  | 
3 | Nc1ncnc2c1ncn2[C@H]1C[C@@H]2OP(=O)(O)OC[C@H]3O[C@@H](n4cnc5c(O)ncnc54)[C@H](F)[C@@H]3OP(=O)(O)OC[C@H]2O1 | inactive | Stable | 5 µM | 93% | 2.8 µM | 
4 | Nc1ncnc2c1ncn2[C@H]1C[C@@H]2OP(=O)(O)OC[C@H]3O[C@@H](n4cnc5c(O)ncnc54)C[C@@H]3OP(=O)(O)OC[C@H]2O1 | inactive | Stable | 11.6 µM | 91% | 9.9 µM | half-life at 7 ug (Nuclease P1 [7]): 5.7 min; metabolised at 2 h, 7 ug [8]: < 40%
5 | Nc1nc2c(ncn2[C@@H]2O[C@@H]3COP(=O)(O)O[C@H]4[C@@H](O)[C@H](n5cnc6c(N)ncnc65)O[C@@H]4COP(=O)(O)O[C@@H]2C3)c(=O)[nH]1 |  |  |  |  |  | half-life [9]: 60 min
6 | Nc1ncnc2c1ncn2[C@@H]1O[C@@H]2COP(=O)(O)O[C@@H]3[C@H](O)[C@@H](COP(=O)(O)O[C@@H]1[C@@H]2O)O[C@H]3n1cnc2c(O)ncnc21 | inactive |  |  | 95% |  | 
7 | Nc1ncnc2c1ncn2[C@@H]1O[C@@H]2COP(=O)(S)O[C@H]3[C@@H](F)[C@H](n4cnc5c(O)ncnc54)O[C@@H]3COP(=O)(S)O[C@H]2[C@H]1F (stereo partly specified) | inactive | Stable | 0.6 µM | 104% | 0.4 µM | Stabilty (Nuclease P1 [10]): Stable; Activity [11]: Active; Stabilty [3]: Stable
8 | Nc1ncnc2c1ncn2[C@@H]1O[C@@H]2COP(=O)(S)O[C@H]3[C@@H](O)[C@H](n4cnc5c(O)ncnc54)O[C@@H]3COP(=O)(S)O[C@H]2[C@H]1O (stereo partly specified) | inactive | Stable | 4 µM | 115% | 10.6 µM | Stabilty (Nuclease P1 [10]): Stable
9 | Nc1ncnc2c1ncn2[C@@H]1O[C@@H]2COP(=O)(O)O[C@@H]3[C@H](O)[C@@H](COP(=O)(O)O[C@H]2[C@H]1O)O[C@H]3n1cnc2c(=O)[nH]cnc21 | inactive |  | 6.1 µM | 85% |  | half-life at 7 ug (Nuclease P1 [7]): 7.1 min
10 | Nc1ncnc2c1ncn2[C@@H]1O[C@@H]2COP(=O)(O)O[C@H]3[C@@H](O)[C@H](n4cnc5c(O)ncnc54)O[C@@H]3COP(=O)(O)O[C@H]2[C@H]1O | inactive |  |  | 107% |  | half-life at 7 ug (Nuclease P1 [7]): 23.1 min; Stabilty [12]: Unstable
11 | Nc1ncnc2c1ncn2[C@@H]1O[C@@H]2COP(=O)(O)O[C@H]3C[C@H](n4cnc5c(O)ncnc54)O[C@@H]3COP(=O)(O)O[C@H]2[C@H]1F | inactive |  | 9.1 µM | 99% | 3.6 µM | 
12 | Nc1ncnc2c1ncn2[C@@H]1O[C@@H]2COP(=O)(O)O[C@H]3[C@@H](F)[C@H](n4cnc5c(O)ncnc54)O[C@@H]3COP(=O)(O)O[C@H]2[C@H]1F | inactive | Stable | 5.1 µM | 90% | 0.7 µM | Stabilty (Nuclease P1 [10]): Stable; Activity [11]: Active
13 | Nc1nc2c(ncn2[C@@H]2O[C@@H]3COP(=O)(O)O[C@H]4[C@@H](O)[C@H](n5cnc6c(N)ncnc65)O[C@@H]4COP(=O)(O)O[C@@H]2[C@@H]3O)c(=O)[nH]1 | inactive | Stable |  |  |  | remaining at 2 h, 7 ug (Nuclease P1 [10]; nuclease P1 (isolated enzyme), time 2 hrs, read-out: Stabilty): 83%; half-life [9]: 60 min
14 | Cc1ccc2c(=O)c3cccc(CC(=O)O)c3oc2c1C |  |  |  |  |  | Activity (RAW [13]): inactive
